Measured values published in ChEMBL document CHEMBL1671683, “Activity of linezolid in an in vitro pharmacokinetic-pharmacodynamic model using different dosages and Staphylococcus aureus and Enterococcus faecalis strains with and without a hypermutator phenotype” (Antimicrob Agents Chemother, 2010).

Key:
Staphylococcus aureus [1] = test: Bactericidal activity against 13 hrs peripheral compartment culture samples of Staphylococcus aureus RN4220 MutS2 in two-compartment pharmacokinetic/pharmacodynamic model assessed as effect on bacterial count at 600 mg, bid administered as 0.5 hr infusion; assay type: functional
Outline: (§1)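 An 18-h culture concentrated 50-fold was injected into the peripheral compartment 3 h pre-sampling (~10^8 CFU/ml E. faecalis, 10^9 S. aureus). Counts came from dilution plating (detection limit 2–3 log10 CFU/ml), expressed as Δlog CFU/ml from treatment start. Run in duplicate.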

Enterococcus faecalis [2] = test: Bactericidal activity against 0.5 hrs peripheral compartment culture samples of Enterococcus faecalis ATCC 29212 in two-compartment pharmacokinetic/pharmacodynamic model assessed as effect on bacterial count at 200 mg, bid administered as 0.5 hr infusion; assay type: functional
Outline: (§2)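 Two-compartment hollow-fibre model in cation-adjusted, protein-free MH broth, 37°C. Linezolid given as simulated 0.5-h infusion twice daily. Inoculum grown 18 h, concentrated 50-fold and placed in the peripheral compartment 3 h before t0. Peripheral samples at set times counted by dilution plating. First 10-fold dilution not plated, limiting detection to 2–3 log10 CFU/ml. Δlog CFU/ml taken from t0 count. Duplicates.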

Enterococcus faecalis [3] = test: Bactericidal activity against 12 hrs peripheral compartment culture samples of Enterococcus faecalis ATCC 29212 in two-compartment pharmacokinetic/pharmacodynamic model assessed as effect on bacterial count at 200 mg, bid administered as 0.5 hr infusion; assay type: functional; outline: as §2
Enterococcus faecalis [4] = test: Bactericidal activity against 12.5 hrs peripheral compartment culture samples of Enterococcus faecalis ATCC 29212 in two-compartment pharmacokinetic/pharmacodynamic model assessed as effect on bacterial count at 200 mg, bid administered as 0.5 hr infusion; assay type: functional; outline: as §1
Enterococcus faecalis [5] = test: Bactericidal activity against 0.5 hrs peripheral compartment culture samples of Enterococcus faecalis ATCC 29212 in two-compartment pharmacokinetic/pharmacodynamic model assessed as effect on bacterial count at 600 mg, bid administered as 0.5 hr infusion; assay type: functional; outline: as §2
Enterococcus faecalis [6] = test: Bactericidal activity against 14 hrs peripheral compartment culture samples of Enterococcus faecalis ATCC 29212 in two-compartment pharmacokinetic/pharmacodynamic model assessed as effect on bacterial count at 600 mg, bid administered as 0.5 hr infusion; assay type: functional; outline: as §1
Enterococcus faecalis [7] = test: Bactericidal activity against 24 hrs peripheral compartment culture samples of Enterococcus faecalis ATCC 29212 in two-compartment pharmacokinetic/pharmacodynamic model assessed as effect on bacterial count at 600 mg, bid administered as 0.5 hr infusion; assay type: functional; outline: as §1
Enterococcus faecalis [8] = test: Bactericidal activity against 1 hr peripheral compartment culture samples of Enterococcus faecalis Ef1497 in two-compartment pharmacokinetic/pharmacodynamic model assessed as effect on bacterial count at 600 mg, bid administered as 0.5 hr infusion; assay type: functional; outline: as §2
Enterococcus faecalis [9] = test: Bactericidal activity against 12 hrs peripheral compartment culture samples of Enterococcus faecalis Ef1497 in two-compartment pharmacokinetic/pharmacodynamic model assessed as effect on bacterial count at 600 mg, bid administered as 0.5 hr infusion; assay type: functional; outline: as §2
Enterococcus faecalis [10] = test: Bactericidal activity against 24 hrs peripheral compartment culture samples of Enterococcus faecalis Ef1497 in two-compartment pharmacokinetic/pharmacodynamic model assessed as effect on bacterial count at 600 mg, bid administered as 0.5 hr infusion; assay type: functional; outline: as §1
Enterococcus faecalis [11] = test: Bactericidal activity against 48 hrs peripheral compartment culture samples of Enterococcus faecalis Ef1497 in two-compartment pharmacokinetic/pharmacodynamic model assessed as effect on bacterial count at 600 mg, bid administered as 0.5 hr infusion; assay type: functional; outline: as §1
Enterococcus faecalis [12] = test: Bactericidal activity against 2 hrs peripheral compartment culture samples of Enterococcus faecalis Ef1497 MutM3 in two-compartment pharmacokinetic/pharmacodynamic model assessed as effect on bacterial count at 200 mg, bid administered as 0.5 hr infusion; assay type: functional; outline: as §1
Enterococcus faecalis [13] = test: Bactericidal activity against 12.5 hrs peripheral compartment culture samples of Enterococcus faecalis Ef1497 MutM3 in two-compartment pharmacokinetic/pharmacodynamic model assessed as effect on bacterial count at 200 mg, bid administered as 0.5 hr infusion; assay type: functional; outline: as §1
Enterococcus faecalis [14] = test: Bactericidal activity against 14 hrs peripheral compartment culture samples of Enterococcus faecalis Ef1497 MutM3 in two-compartment pharmacokinetic/pharmacodynamic model assessed as effect on bacterial count at 200 mg, bid administered as 0.5 hr infusion; assay type: functional; outline: as §1
Enterococcus faecalis [15] = test: Bactericidal activity against 48 hrs peripheral compartment culture samples of Enterococcus faecalis Ef1497 MutM3 in two-compartment pharmacokinetic/pharmacodynamic model assessed as effect on bacterial count at 200 mg, bid administered as 0.5 hr infusion; assay type: functional; outline: as §1
Enterococcus faecalis [16] = test: Bactericidal activity against 0.5 hrs peripheral compartment culture samples of Enterococcus faecalis Ef1497 MutM3 in two-compartment pharmacokinetic/pharmacodynamic model assessed as effect on bacterial count at 600 mg, bid administered as 0.5 hr infusion; assay type: functional; outline: as §2
Enterococcus faecalis [17] = test: Bactericidal activity against 13 hrs peripheral compartment culture samples of Enterococcus faecalis Ef1497 MutM3 in two-compartment pharmacokinetic/pharmacodynamic model assessed as effect on bacterial count at 600 mg, bid administered as 0.5 hr infusion; assay type: functional; outline: as §1
Enterococcus faecalis [18] = test: Bactericidal activity against 24 hrs peripheral compartment culture samples of Enterococcus faecalis Ef1497 MutM3 in two-compartment pharmacokinetic/pharmacodynamic model assessed as effect on bacterial count at 600 mg, bid administered as 0.5 hr infusion; assay type: functional; outline: as §1
[19] = Residual concentration at the end of the administration interval in two-compartment pharmacokinetic/pharmacodynamic model at 600 mg, bid administered as 0.5 hrs infusion; assay type: ADME; conditions: iv, read-out: Drug uptake
[20] = Apparent volume of distribution in two-compartment pharmacokinetic/pharmacodynamic model at 200 mg, bid administered as 0.5 hrs infusion; assay type: ADME, organism-based; conditions: iv
[21] = Volume of distribution at steady state in two-compartment pharmacokinetic/pharmacodynamic model at 200 mg, bid administered as 0.5 hrs infusion; assay type: ADME, organism-based; conditions: iv, read-out: Vdss
[22] = Volume of distribution at steady state in two-compartment pharmacokinetic/pharmacodynamic model at 800 mg, bid administered as 0.5 hrs infusion; assay type: ADME, organism-based; conditions: iv, read-out: Vdss
[23] = Cmax in healthy human at 600 mg, iv, bid administered as 0.5 hr infusion; assay type: ADME, organism-based; set-up: dose 600 mg, route intravenous; conditions: in vivo
[24] = Elimination half-life in healthy human at 600 mg, iv, bid administered as 0.5 hr infusion; assay type: ADME, organism-based; conditions: in vivo, read-out: beta t1/2 (converted)
[25] = AUC in healthy human at 600 mg, iv, bid administered as 0.5 hr infusion; assay type: ADME, organism-based; conditions: plasma
Staphylococcus aureus [26] = test: Bactericidal activity against 0.5 hrs peripheral compartment culture samples of Staphylococcus aureus RN4220 in two-compartment pharmacokinetic/pharmacodynamic model assessed as effect on bacterial count at 600 mg, bid administered as 0.5 hr infusion; assay type: functional; outline: as §2
Staphylococcus aureus [27] = test: Bactericidal activity against 0.5 hrs peripheral compartment culture samples of Staphylococcus aureus RN4220 MutS2 in two-compartment pharmacokinetic/pharmacodynamic model assessed as effect on bacterial count at 600 mg, bid administered as 0.5 hr infusion; assay type: functional; outline: as §2
Enterococcus faecalis [28] = test: T>MIC in Enterococcus faecalis ATCC 29212 in two-compartment pharmacokinetic/pharmacodynamic model at 600 mg, bid administered as 0.5 hr infusion for 2 days; assay type: functional
[29] = Residual concentration at the end of the administration interval in two-compartment pharmacokinetic/pharmacodynamic model at 600 mg, bid administered as 0.5 hr infusion over 24 hrs; assay type: ADME; conditions: in vivo, iv

CC(=O)NC[C@H]1CN(c2ccc(N3CCOCC3)c(F)c2)C(=O)O1 [LINEZOLID]
log10CFU/ml (Staphylococcus aureus [1]): -0.81
log10CFU/ml (Enterococcus faecalis [2]): -0.08
log10CFU/ml (Enterococcus faecalis [3]): 0.14
log10CFU/ml (Enterococcus faecalis [4]): 0.26
log10CFU/ml (Enterococcus faecalis [5]): 0.04
log10CFU/ml (Enterococcus faecalis [6]): 0.18
log10CFU/ml (Enterococcus faecalis [7]): 0.32
log10CFU/ml (Enterococcus faecalis [8]): -0.05
log10CFU/ml (Enterococcus faecalis [9]): -0.12
log10CFU/ml (Enterococcus faecalis [10]): 0.35
log10CFU/ml (Enterococcus faecalis [11]): 0.39
log10CFU/ml (Enterococcus faecalis [12]): 0.06
log10CFU/ml (Enterococcus faecalis [13]): 0.23
log10CFU/ml (Enterococcus faecalis [14]): 0.41
log10CFU/ml (Enterococcus faecalis [15]): 0.79
log10CFU/ml (Enterococcus faecalis [16]): -0.01
log10CFU/ml (Enterococcus faecalis [17]): 0.25
log10CFU/ml (Enterococcus faecalis [18]): 0.44
concentration at 0.5 h [19]: 1170 ng/mL
Vd [20]: 141 L
Vd [21]: 120 L
Vd [22]: 104 L
Cmax [23]: 14100 ng/mL
half-life [24]: 5.1 h
AUC at 0.5 h [25]: 88100 ng·h/mL
log10CFU/ml (Staphylococcus aureus [26]): -0.04
log10CFU/ml (Staphylococcus aureus [27]): -0.21
fT>MIC (Enterococcus faecalis [28]): 69.1%
Drug uptake [29]: 1.26 µg/mL
